The text below walks through data of ChEMBL document CHEMBL1914345 (Bioorg Med Chem Lett, 2011).

pKd: −log10 of the molar value.

Assay [1] relates to Oocyte. The assay is described as follows: Ratio of 2-(dimethylamino)ethyl 4-(octylamino)benzoate Kd(app) to compound Kd(app) for retinal rod CNGA1/CNGB1 expressed in Xenopus laevis oocytes. Type of assay: cell-based.
Assay [2] in a line: Inhibition of retinal rod CNGA1/CNGB1 expressed in Xenopus laevis oocytes assessed as blockade of cGMP-induced current at -50 mV holding potential by patch-clamp electrophysiology. Format: cell-based. The following applies: oocyte; read-out: Kd(app). The method in brief:
(§1)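 Heteromeric retinal CNGA1 plus CNGB1 channels expressed in Xenopus laevis oocytes. Currents activated by 2 mM cGMP and recorded at both +50 and -50 mV. Apparent Kd taken by fitting current amplitudes to a single-binding-site block equation.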
A general note: Patch clamp records ionic current or voltage across a cell membrane.

A short description of assay [3]: Inhibition of retinal rod CNGA1/CNGB1 expressed in Xenopus laevis oocytes assessed as blockade of cGMP-induced current at +50 mV holding potential by patch-clamp electrophysiology. Type of assay: cell-based. To be noted: oocyte; read-out: Kd(app). The method in brief: as §1
The subject of assay [4] is Oocyte. The assay is described as follows: Ratio of tetracaine Kd(app) to compound Kd(app) for retinal rod CNGA1/CNGB1 expressed in Xenopus laevis oocytes. Format: cell-based.
Assay [5] can be described thus: Ratio of Kd(app) for sodium channel to Kd(app) for retinal rod CNGA1/CNGB1.

As a reminder, the pKd is the negative decadic logarithm of the Kd, by convention in mol/L. Regarding `CCCCCCCCNc1ccc(C(=O)OCCN(C)C)cc1Cl`, the Ratio was found to be 8 in assay [1] and 50 in assay [4]. Besides, the values for the pKd in assay [2] and in assay [3] were 6.42 and 6.85, respectively.

Take `CCCCCCCCNc1ccc(C(=O)OCCN(C)C)cc1Br`: the Ratio in assay [1] was determined as 8; in assay [4], 50. Besides, the pKd is 6.62 in assay [2] and 6.85 in assay [3].

For `CCCCNc1ccc(C(=O)OCCN(C)C)cc1[N+](=O)[O-]`, the negative logarithm of the Kd (pKd) in assay [2] was 4.71; in assay [3], 5.26.

Regarding `CCCCNc1ccc(C(=O)OCCN(C)C)cc1Cl`, the pKd is 4.89 in assay [2] and 5.52 in assay [3].

`CCCCNc1ccc(C(=O)OCC[N+](C)(C)CCCNCCCN)cc1`: the Ratio in assay [5] is 100.

Take `CCCCCCCCNc1ccc(C(=O)OCCN(C)C)cc1[N+](=O)[O-]`: the pKd is 4.90 in assay [2] and 5.10 in assay [3].

Regarding `CCCCNc1ccc(C(=O)OCCN(C)C)cc1C`, the values for the pKd in assay [2] and in assay [3] were 4.55 and 5.11, respectively.

With `CCCCNc1ccc(C(=O)OCCN(C)C)cc1OC`, the negative-log Kd (pKd) in assay [2] is 4.74; in assay [3] it was 5.37.

In the case of `CCCCCCCCNc1ccc(C(=O)OCCN(C)C)cc1C`, the pKd is 5.85 in assay [2] and 6.30 in assay [3].

Turning to `CCCCCCCCNc1ccc(C(=O)OCCN(C)C)cc1OC`, the pKd in assay [2] was 5.52; in assay [3], 5.90.

As to `CCCCCCCCNc1ccc(C(=O)OCCN(C)C)cc1F`, the Ratio in assay [1] worked out at 8; in assay [4], 50. In addition, the pKd was 6.12 in assay [2] and 6.70 in assay [3].

In the case of `CCCCCCCCNc1ccc(C(=O)OCCN(C)C)c(Cl)c1`, the results for the Ratio in assay [1] and in assay [4] were 8 and 50, respectively. Further, the negative logarithm of the Kd (pKd) in assay [2] was 6.66; in assay [3] it was 7.00.

Consider `CCCCCCCCNc1ccc(C(=O)OCCN(C)C)cc1`, for which the figures for the pKd in assay [2] and in assay [3] were 5.76 and 6.10, respectively.
